Beta cell apopt: blocks beta cell apoptosis | INS-1E cytokine-induced death, ATP luminescence, 48 h; percent of positive-control rescue, neutral wells zero | protection from apoptosis, % (no concentration beside the values) | 0.8% of 300,000 active | AID 435005;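 active means Every replicate reaches about 75%, or at least half do and their mean reaches it too, limit read from the data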;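 further: 0% = cytokine-treated negative control wells and 100% = positive control rescue; higher means more ATP so stronger rescue from cytokine killing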
Calb FLC: C. albicans growth modulation with fluconazole. C. albicans CaCi-2 (fluconazole-resistant clinical isolate) + fluconazole, Alamar Blue growth, 48 h. growth inhibition, % (concentration not given with the values). 0.57% of 300,000 active;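 active means growth inhibition above about 58% in most replicates, limit read from the data, passing the limit was not always enough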;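 further: all wells also contain fluconazole at 8 µg/ml as a sub-toxic cotreatment; 0% = median of DMSO wells and 100% = median of geldanamycin control wells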
Mdm2 MdmX PPI: disrupts the human Mdm2-MdmX interaction | O15151+Q00987 | SaOS-2 split-luciferase Mdm2/MdmX complementation, luminescence | inhibition, % at 8 µM | 3% of 330,000 active | AID 485346;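 active means inhibition of at least 50% at 8 µM in the primary screen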
Target sequence (O15151 whole entry, looked up): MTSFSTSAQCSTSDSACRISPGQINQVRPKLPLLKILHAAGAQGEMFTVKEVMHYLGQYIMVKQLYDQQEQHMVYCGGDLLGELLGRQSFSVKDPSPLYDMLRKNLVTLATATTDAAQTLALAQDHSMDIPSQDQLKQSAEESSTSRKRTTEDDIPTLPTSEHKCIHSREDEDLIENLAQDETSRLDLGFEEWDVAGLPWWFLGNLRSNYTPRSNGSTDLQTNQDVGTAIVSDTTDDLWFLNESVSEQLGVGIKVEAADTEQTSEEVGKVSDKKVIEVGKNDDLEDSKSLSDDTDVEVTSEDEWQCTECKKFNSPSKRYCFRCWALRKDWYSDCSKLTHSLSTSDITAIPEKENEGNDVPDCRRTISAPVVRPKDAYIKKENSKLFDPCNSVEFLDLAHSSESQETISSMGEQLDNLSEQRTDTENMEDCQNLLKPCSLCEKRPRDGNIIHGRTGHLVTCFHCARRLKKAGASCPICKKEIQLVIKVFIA
Target sequence (Q00987 whole entry, looked up): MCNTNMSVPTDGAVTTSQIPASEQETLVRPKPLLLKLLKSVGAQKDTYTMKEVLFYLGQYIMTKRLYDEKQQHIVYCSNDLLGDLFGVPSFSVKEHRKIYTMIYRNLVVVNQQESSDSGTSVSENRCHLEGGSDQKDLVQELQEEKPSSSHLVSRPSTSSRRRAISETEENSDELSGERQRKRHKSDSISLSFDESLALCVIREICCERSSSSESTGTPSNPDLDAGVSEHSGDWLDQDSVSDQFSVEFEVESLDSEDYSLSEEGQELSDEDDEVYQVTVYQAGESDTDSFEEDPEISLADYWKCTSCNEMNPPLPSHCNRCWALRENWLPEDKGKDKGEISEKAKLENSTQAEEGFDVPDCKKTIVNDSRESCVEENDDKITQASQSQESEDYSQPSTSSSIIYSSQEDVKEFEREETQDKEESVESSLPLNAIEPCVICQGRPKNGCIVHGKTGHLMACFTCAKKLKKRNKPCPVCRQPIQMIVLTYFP
NLRP3 yeast inh: inhibitors of NALP3 inflammasome in yeast. Yeast reconstituted NLRP3/ASC/caspase-1, beta-gal luminescence, 24 h. inhibition, % at 10 µM. 0.39% of 330,000 active. AID 2825;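 active means inhibition of 50% or more; inactive means inhibition below 50%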;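 further: plate controls were induced DMSO wells for no effect and uninduced yeast grown without galactose for full effect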
CSC inhib: cancer stem cell inhibition; cancer stem cell-like cells viability, luminescence; AID 2717; 1.1% of 300,000 active; inhibition, % at 7.5 µM; in the data active means inhibition above about 75%; tested in HMLE shEcad cells
T cruzi inh: blocks replication of Trypanosoma cruzi; T. cruzi beta-gal in NIH3T3, luminescence, 90 h; inhibition, % (concentration not given with the values); 1.4% of 300,000 active;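 active means mean inhibition across valid replicates above about 55%, limit read from the data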;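 further: signal also drops with host cell toxicity which is not excluded here; 0% = plate median of DMSO wells and 100% = zero luminescence signal; higher percent means less beta-gal luminescence so fewer parasites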
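Assay system: NIH/3T3 fibroblasts plus reporter T. cruzi. Amount: NIH/3T3 cells, 5,000 per well. Buffer or medium: DMEM, 2% fetal bovine serum. Doses: compound pinned at 50 nL/well, DMSO. Schedule: ≥90 h infection period, 3 h prior cell attachment. Signal: luminescent β-galactosidase signal after 60 min lysis. Read-out: parasite load inhibition, %.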
The depositor's hits bear a star; nt = no result shown. Shown are actives, neighbours in structure and some others; about 5.3% of the full set was active somewhere.

SMILES	Beta cell apopt	Calb FLC	Mdm2 MdmX PPI	NLRP3 yeast inh	CSC inhib	T cruzi inh
Cc1ccc(C(=O)N/N=C/c2cccc(OC(=O)/C=C/c3ccco3)c2)cn1	-2	2	16	2	-2	-15
O=C(Nc1nccs1)c1cn(-c2ccccc2)nc1-c1ccccc1	10	-6	5	-12	-3	3
Clc1ccccc1Cn1c(/C=C/c2ccco2)nc2ccccc21	-6	28	nt	nt	112*	20
COc1ccccc1C(CC(=O)Nc1nccs1)c1ccco1 (configuration not stated)	-4	nt	8	-10	6	23
Cc1ccc(C2CC2C(=O)NNC(=S)Nc2cccc(Cl)c2)cc1 (configuration not stated)	6	112*	-22	5	55	5
CC(C)CCCCCCNC(=S)Nc1ccc(S(=O)(=O)N2CCOCC2)cc1	98*	0	29	11	91*	5
Cc1cnn(-c2cc(Oc3ccccc3)ncn2)c1	0	0	-45	15	4	-11
CS(=O)(=O)N1CCc2cc(-c3csc(NC(=O)C(c4ccccc4)c4ccccc4)n3)ccc21	9	7	15	4	9	61*
Cc1cc(C)nc(NC(=NCCc2c[nH]c3ccccc23)NC(=O)Nc2ccc(Cl)c(Cl)c2)n1	9	-6	34	2	8	62*
CN(C)CCCSc1nc(-c2ccccc2)nc2c1CCC2	-5	-24	-22	32	17	71*
C=CCNC(=S)Nc1sc2c(c1C(=O)OCC)CCN(C(=O)OCC)C2	7	16	5	12	0	-9
CC(C)n1cnc2c(NCc3ccccc3)cc(Cc3ccc(F)cc3)cc21	11	nt	0	24	129*	nt
Cc1ccc(N=Nc2ccc3ccccc3c2O)cc1	16	2	20	29	32	-10
Cn1nc(C(C)(C)C)cc1C(=O)NCc1ccc2c(c1)OCO2	117*	-13	34	2	-10	18
COc1ccccc1NC(=O)CN1CCN(c2ccccc2OC)CC1	3	63*	24	-4	nt	15
Cc1csc(N/N=C/c2ccccn2)n1	7	-1	-86	30	83*	5
C=C(C)CN(CC)C(=O)CSc1nc2ncc(Cl)cc2[nH]1	-1	-8	17	4	12	9
CC(C)(C)[C@@H]1CCC(=O)N(CC[C@H](Sc2ccccc2)c2ccccc2)CC1	25	0	29	20	104*	39
COc1cccc(N(C(=O)CCl)C(C(=O)NCCc2ccccc2)c2cccs2)c1 (configuration not stated)	2	4	nt	nt	67	30
CCOC(=O)C(NCc1ccccc1)(NC(=O)c1ccccc1)C(F)(F)F (configuration not stated)	-2	-10	9	20	-5	-12
CCN1CCN(S(=O)(=O)c2ccc(Br)s2)CC1	-4	17	-1	8	-11	16
O=C(Nc1sc2c(c1C(=O)O)CCC2)c1ccco1	-1	-1	-19	-8	-4	-8
CCOc1ccccc1CNC(=O)CCc1cn(CC)c2ccccc12	-1	-16	7	10	-6	8
CCn1c(-c2nn(-c3ccccc3)ccc2=O)n[nH]c1=S	-5	-2	21	24	4	19
O=C(Cn1cnc2c(nnn2Cc2ccc(F)cc2)c1=O)NC1CCCC1	0	100*	3	9	nt	-4
CC(C)(CO)CNC1CCCN(C2Cc3ccccc3C2)C1 (configuration not stated)	nt	-1	17	8	-11	66*
COc1cc(/C=C/c2ccc3cccc(OC)c3n2)c(OC(C)=O)c([N+](=O)[O-])c1	20	6	38	39	78*	17
Cc1cccc(C)c1N=Nc1c(C)cc(O)cc1C	7	-1	34	25	99*	-10
C=CCSc1nc2sc3c(c2c(=O)n1-c1ccccc1)CCN(C)C3	-2	-2	7	28	-13	56*
C=C(C)CSc1[nH]c(=O)cc(C)c1C#N	4	86*	10	-28	-14	-14

Compound activity as filed in PubChem.
